Rows were chosen to be rich in hits. Some 3.1% of all compounds tested hit in one or more screens of this group.
Calb FLC: C. albicans growth inhibition with fluconazole, primary screen, CaCi-2 strain, Alamar Blue fluorescence. C. albicans CaCi-2 (fluconazole-resistant clinical isolate) + fluconazole, 48 h. actives 0.57% (n = 300,000). growth inhibition, % (no concentration beside the values). AID 1979, 2009;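 active = growth inhibition above about 58% in most replicates, limit read from the data, passing the limit was not always enough; inconclusive = exactly half the replicates above a set limit; inactive = most replicates below a set limit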;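 note: all wells also contain fluconazole at 8 µg/ml as a sub-toxic cotreatment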
CSC inhib: cancer stem cell viability inhibitors, primary screen, luminescence. cancer stem cell-like cells viability. inhibition, % at 7.5 µM. actives 1.1% (n = 300,000). AID 2717, 2010; in the data active = inhibition above about 75%; inconclusive = no clear call, values can overlap the other calls; tested in HMLE shEcad cells
Beta cell apopt: inhibitors of cytokine-induced beta cell apoptosis, primary screen, luminescence; protection from apoptosis, % (concentration not given with the values); INS-1E cytokine-induced death, ATP luminescence, 48 h; percent of positive-control rescue, neutral wells zero; AID 435005, 2010; actives 0.8% (n = 300,000);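 active = Every replicate reaches about 75%, or at least half do and their mean reaches it too, limit read from the data; inconclusive = At least half of replicates reach the limit but their mean does not; inactive = Under half of replicates reach the limit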;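 note: higher means more ATP so stronger rescue from cytokine killing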
H9c2 TAG inh: inhibitors of triacylglycerol accumulation, primary screen, cell-based, uHTS, fluorescence, H9c2 | AID 651582, 2012 | actives 0.66% (n = 230,000) | H9c2 cells, Nile Red lipid (TAG) fluorescence; cells loaded with 200 µM oleic acid | inhibition, % at 12.5 µM;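 active = pattern-corrected inhibition of lipid staining of at least 50% with the nuclear-stain viability signal not falling by more than 50%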
A1 inh: caspase 3/7 activation in MEF A1-2A-BIM cells, primary screen, A1 inhibitor project, cell-based, luminescence, HTS | Caspase-Glo 3/7 luminescence, 3 h; percent of clofoctol response, vehicle zero | caspase activation, % (no concentration beside the values) | actives 0.066% (n = 330,000);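 active = over half of replicate activation scores above 10%, or exactly half above 10 with the replicate mean above 10; inconclusive = replicate mean below 10 yet half the replicates above 10; inactive = over half of replicates below 10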
T cruzi inh: inhibitors of intracellular T. cruzi growth, primary screen, luminescence, NIH3T3 host cells; T. cruzi beta-gal in NIH3T3, 90 h; inhibition, % (concentration not given with the values); actives 1.4% (n = 300,000);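 active = mean inhibition across valid replicates above about 55%, limit read from the data; inconclusive = mean below that limit but half or more replicates reach it; inactive = mean below it, under half of replicates reach it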;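 note: signal also drops with host cell toxicity which is not excluded here; higher percent means less beta-gal luminescence so fewer parasites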
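Test system: β-gal T. cruzi (Tulahuen C4) inside NIH/3T3 cells / Quantity: 5,000 cells/well / Measured by: luminescence from GalScreen with 0.05% NP40, read after 60 min / Medium: DMEM plus 2% FBS / Measure: parasite load inhibition, % / Reagent: Tulahuen C4 trypomastigotes, 5000/well / Schedule: co-culture of at least 90 h after 3 h attachment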
Each line names hits and unclear results; the compound was inactive in the other large screens.

CCOC(=O)C1CCCN(Cc2ccc(OCc3ccccc3)c(OC)c2)C1 (stereo unspecified)	T cruzi inh 62.6 (no result: Beta cell apopt)
Cc1onc(-c2ccccc2)c1C(=O)Nc1sc2c(c1C#N)CCC(C)C2 (stereo unspecified)	CSC inhib 139.1 (no result: H9c2 TAG inh)
COc1ccc(C(=O)C2CCCN(Cc3cnc(N4CCCC4)s3)C2)cc1OC (stereo unspecified)	T cruzi inh 67 (no result: H9c2 TAG inh)
COc1cccc(NC(=O)CSc2nnc(Cc3ccc(C)cc3)c(=O)n2N)c1	none (no result: Beta cell apopt)
COc1cccc(NC(=O)COc2ccc3c(c2)CCC3)c1	Calb FLC 100.5 (no result: CSC inhib)
CCn1cc(C(=O)NCc2ccc3c(c2)OCO3)c(=O)c2cc(F)c(N3CCN(C)CC3)cc21	T cruzi inh 59.7 (no result: H9c2 TAG inh)
CCCOc1ccc(C(=O)CCN2CCCCC2)cc1	none (no result: Calb FLC)
CC(=O)c1ccc(-c2ccc(C(=O)N3CCC(C(N)=O)CC3)o2)cc1	none
O=C(O)CCCCCn1c(SCC(=O)c2ccc(O)c(O)c2)nc2ccsc2c1=O	none (no result: H9c2 TAG inh)
COc1ccc(-c2nc(NC(=O)c3n[nH]c(=O)c4ccccc34)sc2C)cc1	A1 inh 6.7 (no result: H9c2 TAG inh)
CCCCOc1ccc(C(=O)CCN2CCOCC2)cc1	T cruzi inh 56.0 (no result: H9c2 TAG inh)
CCc1ccc(OCC(=O)NNC(=S)NC(=O)C2CCCCC2)c(Br)c1	Calb FLC 84
C[C@H]1CN(C2CCCCC2)C(=O)[C@@H]1CC(=O)Nc1ccccc1	none (no result: Calb FLC, CSC inhib, Beta cell apopt, A1 inh, T cruzi inh)
Cc1nn(C(C)C)c(C)c1CN1CCC(C(=O)Nc2cccc(-c3cccc(F)c3)c2)CC1	T cruzi inh 55.3
C/C(Cn1nnc([N+](=O)[O-])n1)=N\NC(=O)c1cccc(Cl)c1	T cruzi inh 57 (no result: H9c2 TAG inh)
Cn1cc(CN2CCC(C(=O)Nc3cccc(-c4cccc(F)c4)c3)CC2)cn1	none
CCN(C(=O)c1ccc(C(C)(C)C)cc1)c1nnc(Cn2nnc3ccccc32)s1	Beta cell apopt 112
Cc1ccccc1N1CCN(C(=O)c2ccc(Oc3ccc(C(F)(F)F)cn3)cc2)CC1	CSC inhib 87, T cruzi inh 58 (no result: H9c2 TAG inh)
Cc1ccccc1OCCC(=O)N(CC(C)C)c1c(N)n(Cc2ccccc2)c(=O)[nH]c1=O	none (no result: Calb FLC, CSC inhib, T cruzi inh)
FC(F)(F)c1cnc(NNC(=S)Nc2ccccc2Cl)c(Cl)c1	Calb FLC inconclusive, Beta cell apopt 111.9 (no result: H9c2 TAG inh)
CC1Cc2cc(S(=O)(=O)N3CCC(C(=O)N4CCN(c5ccccc5F)CC4)CC3)ccc2N1C(=O)C1CC1 (stereo unspecified)	Beta cell apopt 75 (no result: H9c2 TAG inh)
S=C(N/N=C/c1ccc2ncccc2c1)Nc1ccccc1	Calb FLC 87.8
CCn1cc([N+](=O)[O-])c(C(=O)N2N=C(c3cccc4ccccc34)CC2c2ccccc2O)n1 (stereo unspecified)	none
COc1cc(/C=C/C(=O)NCc2cccnc2)cc(OC)c1OC	none
Cc1ccc(-c2cnc(C(O)c3cc(F)cc(Cl)c3)[nH]2)cc1 (stereo unspecified)	none (no result: Calb FLC, CSC inhib, Beta cell apopt, A1 inh, T cruzi inh)
COc1ccc(-n2nc3c(c2NC(=O)CCl)CSC3)cc1	none (no result: H9c2 TAG inh)
Clc1cc(/C=N\NC2=NCCN2)cc(Cl)n1	T cruzi inh 69.8
CC(=O)N(C)c1ccc(OCC(O)Cn2c(C)nc3ccccc32)cc1 (stereo unspecified)	none
CCc1ccccc1OCC(=O)NCC1COc2ccccc2O1 (stereo unspecified)	none (no result: Calb FLC, T cruzi inh)
CCCn1ncc(CN2CCC(C(=O)Nc3cccc(-c4cccc(F)c4)c3)CC2)c1C	T cruzi inh 57.3 (no result: Beta cell apopt)
COC(=O)c1ccc(-n2ccnc2)cc1	none
Cc1cccc(C)c1Nc1c(-c2ccccn2)nc2ccccn12	T cruzi inh 61
O=C(N/N=C(\c1ccccc1)c1cccnc1)c1cc(O)ccc1O	T cruzi inh 65.3 (no result: H9c2 TAG inh)
Cc1nnc(NC(=O)CSc2nnc(CC(=O)Nc3ccccc3F)n2C)s1	none (no result: H9c2 TAG inh)
Cc1ccccc1-c1ccnc2[nH]n(-c3ccccc3)c(=O)c12	Calb FLC 79 (no result: H9c2 TAG inh)
CC(/C=C1\SC(=O)N(CC(=O)Nc2ccc(O)cc2)C1=O)=C\c1ccccc1	none (no result: H9c2 TAG inh)
CC1(C(=O)NS(=O)(=O)Cc2ccccc2C(F)(F)F)CCN1C(=O)Cc1ccsc1 (stereo unspecified)	none (no result: Calb FLC, CSC inhib, Beta cell apopt, A1 inh, T cruzi inh)
COc1cc(/C=C(\C#N)c2nc3ccccc3[nH]2)ccc1Oc1ccc([N+](=O)[O-])cn1	T cruzi inh 61.6 (no result: H9c2 TAG inh)
CC(=O)c1ccc(N2CCN(S(=O)(=O)c3ccc4c(c3)CC(C)N4C(C)=O)CC2)cc1 (stereo unspecified)	Beta cell apopt 91 (no result: H9c2 TAG inh)
COc1ccc(C2N=C(Nc3ccc(C)cc3)Nc3nc(C)cc(=O)n32)cc1 (stereo unspecified)	Calb FLC 110
Oc1ccc(CNc2ccc(F)cc2)c2cccnc12	Beta cell apopt 92, T cruzi inh 55
O=C(Cc1nc2ccccc2[nH]1)c1cccc([N+](=O)[O-])c1	CSC inhib 90.8
Cc1ccc(C(=O)NCCc2nc3ccccc3[nH]2)cc1[N+](=O)[O-]	Calb FLC inconclusive, T cruzi inh 58.3 (no result: H9c2 TAG inh)
CC1CCc2c(sc(NC(=O)CCCn3cnc([N+](=O)[O-])n3)c2C(N)=O)C1 (stereo unspecified)	none
CC1CCCCC12NC(=O)N(CC(=O)NCCc1ccc(F)cc1)C2=O (stereo unspecified)	none (no result: Calb FLC, CSC inhib, Beta cell apopt, A1 inh, T cruzi inh)
Cc1ccc(C(=O)ONc2ccc(N=NC(=O)c3ccccc3O)cc2)cc1	CSC inhib 78 (no result: H9c2 TAG inh)
CCC(C)COC(=O)C(C#N)c1nc2ccccc2nc1N1CCCCC1 (stereo unspecified)	none (no result: H9c2 TAG inh)
CSCCC(NS(=O)(=O)c1ccc(C)cc1)C(=O)NC1CCCCCC1 (stereo unspecified)	none
COc1cc(C(=O)NNC(=O)COc2ccccc2Cl)ccc1OCC(=O)N1CCOCC1	none (no result: Calb FLC, CSC inhib, T cruzi inh)
O=C(NC1CCCC1)c1cccc2c1C(=O)c1ccc(/C=C/c3ccccc3)cc1S2(=O)=O	A1 inh 40.2 (no result: Calb FLC, T cruzi inh)
O=C(/C=C/c1ccc2c(c1)OCO2)Nc1cccnc1	CSC inhib 83
COc1ccc(Cl)cc1NC(=O)CN(C)C1CCCCC1	none
COc1ccc(C2Nc3ccccc3C(=O)N2O)cc1OC (stereo unspecified)	Calb FLC 97
Cc1ccc(N(C(=O)Cc2cccs2)C(C(=O)NC2CCCC2)c2ccncc2)cc1 (stereo unspecified)	none (no result: H9c2 TAG inh)
COc1cc2c(C(=O)N3CCN(C)CC3)c(C)n(-c3ccccc3)c2cc1Br	none (no result: H9c2 TAG inh)
CCN(CC(=O)Nc1ccccc1OC)C(=O)CCOc1ccc(C(C)(C)C)cc1	none
COc1ccc(OC)c(-c2c3cc(O)c(=O)cc-3oc3cc(O)c(O)cc23)c1	CSC inhib 95 (no result: Calb FLC, H9c2 TAG inh, T cruzi inh)
Cc1nn(-c2ccccc2)c(N2CCCCC2)c1/C=N/O	CSC inhib 164 (no result: H9c2 TAG inh)
O=C1CN(C(=O)Cn2ncc(Cl)c(Cl)c2=O)c2ccccc2N1	H9c2 TAG inh 69, T cruzi inh 75 (no result: CSC inhib, Beta cell apopt, A1 inh)
